S1P4 antag – blocks the human S1P4 receptor | hit rate 0.26% among 220,000 | S1P4-expressing cells, antagonist mode, reporter read-out | inhibition, % at 4.98 µM | AID 1510; in the data active means inhibition above about 29%;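 further: 0% = wells stimulated with agonist and 100% = vehicle wells without agonist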
TNAP inh hi DEA – blocks human TNAP under high phosphate acceptor concentration; hit rate 0.03% among 200,000; purified TNAP, CDP-star luminescence, 1 M DEA; AID 1135; inhibition, % at 20 µM;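 active means over 50% inhibition of tissue-nonspecific alkaline phosphatase at 20 µM in the single-dose screen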;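 further: plate controls were DMSO wells for no effect and EDTA-quenched wells as full inhibition for full effect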
S1P3 antag-1 – antagonists of human S1P3 receptor; CHO S1P3 NFAT-BLA reporter, FRET fluorescence, antagonist mode; inhibition, % at 4.98 µM; hit rate 0.27% among 170,000; AID 485;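 active means inhibition above the plate cutoff, the mean inhibition of test wells on that plate plus 3 SD, cut at about 28% in these data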;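 further: cells challenged with S1P at its EC80 of 0.8 µM; blue over green emission ratio from cleaved BLA substrate after 4 h stimulation; 0% = S1P-stimulated wells and 100% = unstimulated DMSO-only wells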
Target sequence (Q99500 whole entry, looked up): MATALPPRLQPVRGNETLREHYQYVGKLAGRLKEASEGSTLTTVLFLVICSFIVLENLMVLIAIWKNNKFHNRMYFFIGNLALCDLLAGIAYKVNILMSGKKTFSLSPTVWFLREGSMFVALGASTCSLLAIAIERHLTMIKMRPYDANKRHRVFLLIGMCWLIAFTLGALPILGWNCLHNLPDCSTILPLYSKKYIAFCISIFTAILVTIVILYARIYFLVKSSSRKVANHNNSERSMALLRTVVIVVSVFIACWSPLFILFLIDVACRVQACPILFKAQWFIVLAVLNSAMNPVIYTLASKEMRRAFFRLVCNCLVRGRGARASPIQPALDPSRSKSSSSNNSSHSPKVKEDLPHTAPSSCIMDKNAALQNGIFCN
TNAP inh no acc – blocks human TNAP activity with no phosphate acceptor present; P05186; purified TNAP, CDP-star luminescence, 30 min; inhibition, % at 20 µM; hit rate 0.26% among 200,000; AID 1012;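 active means tissue-nonspecific alkaline phosphatase inhibition above about 50% at 20 µM in the single-dose screen, limit read from the data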;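 further: 0% = DMSO negative control and 100% = EDTA positive control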
S1P4 ag – activates the human S1P4 receptor; O95977; S1P4-expressing cell line, agonist reporter assay; AID 1509; hit rate 0.35% among 220,000; activation, % at 4.98 µM; in the data active means activation above about 11%;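 further: 0% = DMSO vehicle and 100% = reference agonist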
TNAP act hi DEA – activators of human TNAP at high phosphate acceptor concentration; 200,000 tested, under 10 active; purified TNAP, CDP-star luminescence, 1 M DEA, 30 min; active compounds read high; 0 = EDTA background, 1 = DMSO-only activity; activation factor at 20 µM; AID 1136;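 active means activation factor at least 2 at 20 µM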
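Test system – human TNAP · Doses – 20 µM single point · Incubation – 30 min, room temperature · Signal – luminescent substrate turnover signal · Read-out basis – activation factor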
S1P3 antag-2 – human S1P3 receptor antagonism, confirmation. shares compounds with S1P3 antag-1. CHO S1P3 NFAT-BLA reporter, FRET, antagonist mode. inhibition, % at 4.98 µM. hit rate 30% among 240. AID 1429;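 active means inhibition above the hit threshold that was computed for the earlier primary screen, cut at about 30% in these data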;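 further: 0% = S1P-stimulated wells and 100% = unstimulated DMSO-only wells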
S1P4 agonist cf – human S1P4 agonism, confirmation; shares compounds with S1P4 ag; S1P4 agonist cell-based reporter assay; activation, % at 4.98 µM; hit rate 7% among 740; AID 1523; in the data active means activation above about 12%;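 further: 0% = vehicle and 100% = full reference agonist response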
S1P1 agonist – activates human S1P1, counter-screen for S1P4 agonists | shares compounds with S1P4 ag | S1P1 agonist cell-based assay, activation | activation, % at 4.98 µM | hit rate 4% among 740; in the data active means activation above about 21%;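 further: 0% = vehicle wells and 100% = reference agonist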
S1P4 antag conf – confirmation of human S1P4 receptor antagonists | hit rate 71% among 520 | inhibition, % at 4.98 µM | shares compounds with S1P4 antag | AID 1524 | S1P4-expressing cell line, antagonist mode, reporter read-out; in the data active means inhibition above about 30%
The depositor's hits bear a star; x = not tested or not shown; ! = not active in a repeat. An excerpt weighted towards active compounds, which were near 1.1% of everything screened.

SMILES	S1P4 antag	TNAP inh hi DEA	S1P3 antag-1	TNAP inh no acc	S1P4 ag	TNAP act hi DEA	others
CCc1ccccc1N1C(=O)/C(=C/c2ccc(N3CCN(C)CC3)o2)C(=O)NC1=S	9	44	4	51*	1	0.6
C=C(C)CSc1nnc([C@@H](N)Cc2ccccc2)o1	-5	x	8	x	-2	x
O=C(COC(=O)Cc1ccccc1)Nc1ccc(Cl)cn1	-5	-1	36*	-1	-1	1	S1P3 antag-2=-11
CCOc1ccc(-c2c(C)n(-c3ccc(OCC)cc3)c3[n+]2CCCCC3)cc1	-8	x	40*	x	2	x	S1P3 antag-2=16
O=c1[nH]c(O)c(/C=C2\C=NN=C2c2ccccc2)c(=O)[nH]1	-5	1	x	51*	1	1
COCCNC(=O)c1c(NC(=O)c2ccco2)n(Cc2ccccc2)c2nc3ccccc3nc12	-20	3	-52	3	0	1
COc1ccc(-n2c(O)c(C(C)=NCc3ccco3)c(=O)[nH]c2=O)cc1	-5	-5	-16	-11	1	1.1
CCCCC(=O)N/N=C/c1c(O)n(Cc2ccco2)c(=O)[nH]c1=O	-12	1	-6	69*	-1	1
O=C(N/N=C/c1c(O)n(Cc2ccc(F)cc2)c(=S)[nH]c1=O)c1ccncc1	6	x	4	x	0	x
C[C@H]1C[C@@H](C)C(=O)[C@@H]([C@H](O)CC2CC(=O)NC(=O)C2)C1	26	-2	84*	-6	0	1	S1P3 antag-2=82*
COCCNC(=O)c1ccc(N2CC3CC(C2)c2cccc(=O)n2C3)c([N+](=O)[O-])c1 (stereo unspecified)	-16	1	4	-14	0	1
Cc1nc2ccc(P(=O)(O)O)cc2s1	1	-5	20	-9	0	1.1
O=C(Cc1cccs1)N1CCC2(CC1)OCCO2	-23	-6	-59	-8	-2	1.1
CCOc1ccc(-n2c(-c3ccoc3)nc3ccccc3c2=O)cc1	8	-6	x	-18	-2	1.1
N=C(N)c1c(O)n(C2CCCCC2)c(=O)n(C2CCCCC2)c1=O	17	-4	5	2	0	1
CCC(C)NC(=O)c1c(N)n(CC2CCCO2)c2nc3ccccc3nc12 (stereo unspecified)	-9	-10	2	-20	1	1.1
CN1/C(=C\C=C2C(=O)NC(=S)NC2=O)C(C)(C)c2ccccc21	1	47	-12	35	-1	0.5
CC(C)CCNC(=O)c1c(N)n(CC2CCCO2)c2nc3ccccc3nc12 (stereo unspecified)	-4	-5	x	-36	12*	1.1	S1P4 agonist cf=5;S1P1 agonist=12
CC12CN3CC(C)(CN(C1)C3c1cccs1)C2O (stereo unspecified)	6	-10	-17	-6	2	1.1
O=C1NC(=O)N(c2ccc3c(c2)OCO3)C(=O)/C1=C\c1ccc(N2CCCCC2)o1	3	42	-2	40	2	0.6
CCn1c(O)c(/C=N/NC(=O)c2ccncc2)c(=O)[nH]c1=S	-13	8	-2	84*	1	0.9
O=c1cccc2n1CC1CC2CN(c2nc(N3CCCCC3)nc(N3CCCCC3)n2)C1 (stereo unspecified)	1	0	-16	-5	0	1
Cn1ncnc2c(=O)n(C)c(=O)nc1-2	x	-3	105*	-4	x	1
S=C1CN=C(c2ccccc2Cl)c2cc(Cl)ccc2N1	0	4	x	5	27*	1	S1P4 agonist cf=-2;S1P1 agonist=-5
CN[C@H]1C[C@H]2O[C@@](C)([C@H]1OC)n1c3ccccc3c3c4c(c5c6ccccc6n2c5c31)C(=O)NC4	105*	-4	109*	-12	-5	1	S1P3 antag-2=121*;S1P4 antag conf=117*
SMILES	S1P4 antag	TNAP inh hi DEA	S1P3 antag-1	TNAP inh no acc	S1P4 ag	TNAP act hi DEA	others
CCC(C)n1c(O)c(/C=N/NC(=O)c2ccncc2)c(=O)[nH]c1=S (stereo unspecified)	-14	-3	2	75*	-1	1
CC1(C)OC(c2ccccc2)=C/C(=C/C=C2C(=O)NC(=S)NC2=O)O1	1	10	0	59*	1	0.9
OC1CCCCC1N1CCC(c2ccccc2)CC1 (stereo unspecified)	-20	-4	4	-12	1	1
Fc1c(F)c(F)c(N2CCNCC2)c(F)c1F	5	-2	-14	-9	2	1
CCOc1ccc(Br)c(C2(O)CC(C)N(C)CC2C)c1 (stereo unspecified)	-3	-1	6	-11	3	1
CSc1ccc(C(=O)C(C)(C)N2CCOCC2)cc1	3	0	-22	-6	3	1
Cc1cccc(N2C(=O)/C(=C/c3ccc(N4CCN(C)CC4)o3)C(=O)NC2=S)c1C	-9	32	-9	51*	0	0.7
COCCCNC(=O)c1c(NC(=O)c2ccccc2Cl)n(Cc2ccccc2)c2nc3ccccc3nc12	-9	-1	x	-15	12*	1	S1P4 agonist cf=0;S1P1 agonist=2
O=C(NC1(C(F)(F)F)Oc2ccc(Cl)cc2O1)N1CCC2(CC1)OCCO2 (stereo unspecified)	42*	-8	x	32	-6	1.1
O=C(N/N=C/C1C(=O)NC(=S)N(c2ccccc2)C1=O)c1cc(Br)c(O)c(Br)c1 (stereo unspecified)	-12	0	-4	75*	1	1
Cc1ccccc1N1C(=O)NC(=O)/C(=C/c2ccc(N3CCOCC3)o2)C1=O	-7	x	-8	x	-1	x
O=C(C1CCC(=O)N1C1CCCCC1)N1CCC2(CC1)OCCO2 (stereo unspecified)	-6	-5	10	-6	2	1
Cc1cc2c(C(C)C)c(O)c(O)c(C=O)c2c(O)c1-c1c(C)cc2c(C(C)C)c(O)c(O)c(C=O)c2c1O	32*!	18	15	17	1	0.8
Cc1c(C=O)c2ccccc2n1Cc1cccc(F)c1	5	-1	6	-10	1	1
c1ccc(C2OCCN3CCCCC23)cc1 (stereo unspecified)	2	-4	0	-1	241*	1
Cc1ccc2c(c1)C1CN(C)CCC1N2C(=O)COc1ccc(S(=O)(=O)N2CCOCC2)cc1 (stereo unspecified)	-2	-4	76*	-12	0	1
